# From PubChem
# Compounds with a hit are over-represented: about 2.6% of the library has one in this group of screens.
# SENP8 block-1 = blocks the human protease SENP8; purified SENP8, Z-RLRGG-aminoluciferin cleavage, luminescence; inhibition, % at 10 µM; actives 1.2% (n = 330,000); AID 2540; in the data active = inhibition above about 50%
# SENP8 block-2 = SENP8 (human) protease inhibition; Q96LD8; recombinant SENP8, Nedd8 substrate fluorescence; inhibition, % at 20 µM; actives 0.64% (n = 360,000); AID 602440; in the data active = inhibition mostly above about 40%, no sharp cut-off; inactive = mostly below about 27%
# SENP7 inh = blocks the human protease SENP7. Q9BQF6. recombinant SENP7, Z-RLRGG-aminoluciferin luminescence, 40 min. inhibition, % at 5 µM. actives 1.5% (n = 330,000);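 active = inhibition above about 50% at the single test dose, limit read from the data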;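 also: plate controls were DMSO with enzyme for no effect and no enzyme buffer wells for full effect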
# UCH37 DUB inh = human UCH37 deubiquitinating enzyme inhibition; Q9Y5K5; purified proteasome/UCH37, Ub-AMC cleavage fluorescence; inhibition, % (test concentration not listed); actives 0.33% (n = 330,000);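 active = mean inhibition over replicate wells above about 20%, limit read from the data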;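 also: 0% = compound-free wells with enzyme and 100% = wells lacking proteasome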
#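 system = Proteasome-associated human UCH37 deubiquitinase | amount = 0.15 nM proteasome as dispensed | medium = pH 7.4 Tris-HCl (50 mM) with ovalbumin, ATP-MgCl2, DTT | incubation = 30 min preincubation with enzyme, 25 min cleavage at room temperature | detection = AMC fluorescence 355/460 nm | read-out basis = percent inhibition | controls = no-proteasome and no-compound wells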
# SENP6 inh = inhibitors of human SENP6 protease | Q9GZR1 | Recombinant SENP6 catalytic domain, aminoluciferin luminescence | actives 1.8% (n = 330,000) | inhibition, % at 10 µM;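 active = inhibition above about 50% at the single tested dose, limit read from the data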;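 also: plate controls were DMSO wells with enzyme for no effect and DMSO wells lacking enzyme for full effect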
# Target sequence (Q9GZR1 628-1112 limits assumed): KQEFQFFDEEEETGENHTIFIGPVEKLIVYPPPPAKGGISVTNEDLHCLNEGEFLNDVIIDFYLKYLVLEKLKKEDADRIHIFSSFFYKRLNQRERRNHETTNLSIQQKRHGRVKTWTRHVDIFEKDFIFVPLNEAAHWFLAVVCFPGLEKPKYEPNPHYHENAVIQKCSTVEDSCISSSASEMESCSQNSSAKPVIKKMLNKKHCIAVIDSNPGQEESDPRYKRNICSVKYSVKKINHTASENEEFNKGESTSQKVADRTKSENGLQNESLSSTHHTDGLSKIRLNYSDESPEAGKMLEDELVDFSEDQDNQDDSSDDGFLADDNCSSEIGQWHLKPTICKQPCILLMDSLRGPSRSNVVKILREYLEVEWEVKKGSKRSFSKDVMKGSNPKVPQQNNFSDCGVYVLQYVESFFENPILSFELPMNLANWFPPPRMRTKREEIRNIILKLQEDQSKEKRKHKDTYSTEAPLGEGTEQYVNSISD
# SENP1 inh = SENP1 (human) catalytic domain inhibition; AID 624204; inhibition, % at 10 µM; actives 0.21% (n = 360,000); recombinant SENP1 catalytic domain, CyPet-SUMO1-YPet FRET cleavage; Q9P0U3;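 active = inhibition at least 30% at 10 µM, raw YFP signal under a set limit, fluorescence ratio 0.5 to 1.5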;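 also: 0% = enzyme with DMSO and 100% = no enzyme wells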
# Target sequence (Q9P0U3 419-644 limits assumed): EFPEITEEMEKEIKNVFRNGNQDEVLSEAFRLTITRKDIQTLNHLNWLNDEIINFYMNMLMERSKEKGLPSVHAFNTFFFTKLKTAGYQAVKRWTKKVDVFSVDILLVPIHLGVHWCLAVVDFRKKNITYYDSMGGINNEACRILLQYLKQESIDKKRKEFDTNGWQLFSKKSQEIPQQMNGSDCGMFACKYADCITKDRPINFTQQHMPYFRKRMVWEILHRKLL
#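 Material: hSENP1 catalytic domain, recombinant; medium: Tris pH 8 with BME, BSA, NP40 and catalase; compound: single concentration of 10 µM compound, 0.5% DMSO final; technique: FRET read of cyan and yellow fluorescence; timing: 50 min enzyme reaction, room temperature, light-protected; reagent: SFCypet-SUMO1-SFYpet substrate at 25 nM; control set: no-enzyme low, enzyme-DMSO high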
# SENP8 conf = confirmation of human SENP8 protease inhibitors | shares compounds with SENP7 inh | Recombinant SENP8, Z-RLRGG-aminoluciferin luminescence, 60 min | inhibition, % at 12.5 µM | actives 40% (n = 6,200) | AID 488912;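 active = mean inhibition across replicates above about 50%, limit read from the data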
# SENP6 confirm = human SENP6 inhibition, confirmed | actives 58% (n = 6,200) | inhibition, % at 12.5 µM | AID 488915 | shares compounds with SENP7 inh | recombinant SENP6, Z-RLRGG-aminoluciferin luminescence
# SENP7 confirm = confirmation of human SENP7 protease inhibitors | shares compounds with SENP7 inh | recombinant SENP7, Z-RLRGG-aminoluciferin luminescence, 40 min | inhibition, % at 12.5 µM | actives 69% (n = 6,200) | AID 488917
# Casp3 select = selectivity test for SENP inhibitors: human caspase-3 inhibition. shares compounds with SENP7 inh. purified caspase-3, Z-DEVD-aminoluciferin luminescence, 60 min. inhibition, % at 12.5 µM. actives 60% (n = 6,200);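 active = mean inhibition above about 50%, limit read from the data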;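 also: plate controls were enzyme with DMSO for no effect and wells without caspase-3 for full effect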
# SENP luc ctr = interferes with luciferase luminescence in SENP counter-screen. shares compounds with SENP7 inh. Pre-incubated SENP8/Z-RLRGG-aminoluciferin, luciferase luminescence interference. inhibition, % at 12.5 µM. actives 39% (n = 6,200). AID 488919;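 active = mean inhibition above about 50% when retested at one dose, limit read from the data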;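 also: plate controls were DMSO wells with completed reaction for no effect and substrate without enzyme for full effect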
# * hit, by the source's call; . = no result given.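 The calls were made as follows, unless noted: active = mean inhibition above about 50% in the one-dose retest (limit read from the data); inactive = the rest.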
SMILES,SENP8 block-1,SENP8 block-2,SENP7 inh,UCH37 DUB inh,SENP6 inh,SENP1 inh,SENP8 conf,SENP6 confirm,SENP7 confirm,Casp3 select,SENP luc ctr
CC(=NNC(=O)c1ccoc1C)c1ccc(N2CCOCC2)cc1,.,.,.,2.6,.,.,.,.,.,.,.
Cc1ccc(O)c(NC(=O)c2ccc3c(c2)C(=O)N(Cc2cccnc2)C3=O)c1,38.5,8.2,85.7*,4.3,47.1,5.6,-0.3,14.2,32.3,17.7,-1.3
CC(=NNC(=O)c1ccc2c(c1)OCCO2)c1ccccc1,.,.,.,4.6,.,.,.,.,.,.,.
C=CCNc1nc(-c2ccc(Cl)cc2)cs1,80.4*,33.9,74.7*,-5.2,91.2*,2.6,44.1,90.5*,100.4*,74.7*,90.8*
CCCc1c(C(=O)NN=Cc2cccc(OCc3ccc(F)cc3)c2)nnn1-c1nonc1N,.,.,.,5.7,.,.,.,.,.,.,.
O=C(NC1=NCCS1)c1cc2ccccc2o1,34.1,8.6,60.3*,1.2,52.5*,0.5,46.8,47.5,81.3*,77.1*,58.1*
O=C1C(Cl)=C(Nc2ccccc2O)C(=O)N1c1ccccc1,14.1,19.0,26.8,3.8,51.6*,7.9,41.7,38.1,65.7*,60.1*,50.8*
COc1ccc(C=NNC(=O)c2cccc(NC(=O)c3ccccc3Cl)c2)c(OC)c1,.,.,.,-3.1,.,.,.,.,.,.,.
COc1ccccc1N1C(=O)N(C(C)=O)C2C1Nc1ccccc1N2C (centres undefined),45.7,-23.1,-4.9,4.3,69.6*,-29.6,0.9,1.6,1.3,2.7,-3.8
COc1cc2ccccc2cc1C(=O)Nc1ccc(O)cc1,44.3,-89.2,56.8*,0.1,63.1*,-27.7,8.3,37.2,87.2*,59.7*,3.2
O=C(Nc1ccc2ccccc2c1)c1onc2c1CCCC2,64.9*,0.7,51.8*,-0.3,80.2*,-2.8,38.9,81.5*,93.0*,60.5*,43.5
O=C(CCCN1C(=O)/C(=C/c2ccccc2)SC1=S)Nc1ccc(C(=O)O)c(O)c1,72.6*,17.8,19.6,.,79.0*,2.1,73.2*,72.0*,83.5*,31.9,76.4*
CNS(=O)(=O)c1cccc(C(=O)Nc2cccc(Cl)c2)c1,-10.2,19.0,16.8,1.2,26.2,-1.4,.,.,.,.,.
C/C(=N\NC(=O)c1ccc2c(c1)OCCO2)c1ccccc1,86.0*,15.9,95.7*,.,88.6*,0.8,1.8,86.6*,99.1*,94.0*,81.7*
Cc1[nH]n(-c2ccccc2)c(=O)c1C(=O)c1ccc([N+](=O)[O-])cc1,-5.4,20.6,-7.7,4.2,-9.3,1.4,.,.,.,.,.
Cc1occc1C(=O)NN=C/C(Br)=C/c1ccccc1,.,.,.,-0.3,.,.,.,.,.,.,.
Cc1cc(C(=O)Nc2ccccc2C(=O)O)oc1C,47.3,1.9,13.0,3.6,63.7*,0.4,67.5*,64.0*,89.5*,87.8*,72.7*
c1ccc(CN2CCOCCOCCOCCOCC2)cc1,1.0,2.4,6.1,6.3,1.4,3.1,.,.,.,.,.
CN(C)S(=O)(=O)Oc1cccc(C(=O)Nc2ccc(Cl)c(Cl)c2)c1,54.5*,5.1,38.3,6.0,63.8*,-1.6,10.6,67.3*,86.2*,15.0,10.4
CCOc1ccc(C=NNC(=O)Cc2csc(Nc3cccc(C(F)(F)F)c3)n2)cc1,.,.,.,0.7,.,.,.,.,.,.,.
O=C(Nc1ccc(NC(=O)C2CC2)cn1)c1ccccc1,31.8,9.5,45.3,4.7,65.1*,1.3,54.9*,53.3*,77.4*,84.5*,8.3
COc1ccc(-c2nc3ccccc3s2)cc1,.,-217.9,.,0.9,.,-1.3,.,.,.,.,.
CCc1n[nH]c(=S)n1N=Cc1ccc(N(CC)CC)cc1,.,.,.,-3.3,.,.,.,.,.,.,.
O=C(CN1C(=O)c2ccccc2S1(=O)=O)c1ccc(Cl)cc1Cl,72.3*,-2.5,8.2,.,67.5*,-1.4,73.3*,76.9*,83.5*,50.5*,9.1
O=C(Nc1cccc(C(=O)O)c1)Nc1cccc2ccccc12,9.4,-52.8,2.8,-0.9,26.8,3.6,.,.,.,.,.
SMILES,SENP8 block-1,SENP8 block-2,SENP7 inh,UCH37 DUB inh,SENP6 inh,SENP1 inh,SENP8 conf,SENP6 confirm,SENP7 confirm,Casp3 select,SENP luc ctr
Cc1ccc2nc(-c3sc4nc(C)ccc4c3N)[nH]c2c1,24.2,-253.3,6.8,-122.7,56.0*,-18.4,49.5,42.8,29.6,12.1,24.2
COc1cc(/C=C(\C#N)c2nc3ccccc3[nH]2)cc(OC)c1O,.,-217.9,.,8.4,.,-25.6,.,.,.,.,.
COc1ccccc1N/C=C/c1onc(C)c1[N+](=O)[O-],95.7*,22.3,98.6*,2.5,98.8*,-23.9,83.9*,95.2*,96.2*,91.9*,10.8
COc1ccc2cc(-c3ccon3)ccc2c1,-3.5,-76.0,7.5,-5.6,13.1,0.7,.,.,.,.,.
COc1cc(C=NNC(=S)NCc2ccco2)cc(OC)c1OC,.,.,.,5.5,.,.,.,.,.,.,.
O=C1O[C@@H](C(O)CO)C(O)=C1O (some centres undefined),.,.,.,1.2,.,.,.,.,.,.,.
Cc1nc2ccc(-c3nc4cc(N)ccc4o3)cc2[nH]1,54.3*,-275.8,76.8*,-113.1,46.4,-31.9,1.9,77.6*,95.9*,89.5*,57.8*
COc1ccc(-c2cc3ccc(OC)cc3cn2)cc1,46.4,-474.4,84.5*,-1.8,68.2*,1.0,4.7,17.4,58.7*,40.6,-3.8
CC(=O)Nc1ccc(Nc2cc(N3CCOCC3)c3nonc3c2[N+](=O)[O-])cc1,-2.2,15.3,8.5,9.4,6.6,-6.4,.,.,.,.,.
CC(C)=CC(=O)Nc1ccccc1C(N)=O,-3.1,2.4,1.5,2.4,-30.9,0.1,.,.,.,.,.
O=c1[nH]c2ccccc2nc1/C=C/c1ccc(F)cc1,58.5*,-398.6,54.8*,-51.2,64.4*,-24.6,25.7,26.1,22.8,19.0,10.0
COc1ccc(CCn2c(N)c(C(=O)NCc3ccco3)c3nc4ccccc4nc32)cc1,14.2,-361.2,19.2,-283.0,25.3,-24.1,.,.,.,.,.
O=C(COC(=O)c1cccc(O)c1)c1ccccc1,78.5*,2.1,86.8*,3.9,85.5*,-1.2,86.4*,86.7*,97.2*,87.5*,86.5*
CN(Cc1c(C(=O)NN=Cc2ccccc2F)nnn1-c1nonc1N)c1ccccc1,.,.,.,2.6,.,.,.,.,.,.,.
